According to publication PMC12495087 (ESMO Open, 2025):

Assay: phase I study BOS172738-01: safety and tolerability
Format: in vivo, human
In short: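 Patients received at least one dose of oral drug given once daily in 28-day cycles. Part A escalated 10–150 mg, by accelerated titration (dose doubling) and then 3+3 Fibonacci steps; part B used 75 mg. AEs were graded by CTCAE v4.03 from first dose to 31 days after last dose. DLTs counted in cycle 1. Missing causality was scored as related and missing grade as grade 3.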

[1] = any causality and grade, overall n = 117
[2] = overall total, n = 117, listed as BOS
[3] = part A, all dose levels, n = 67

COc1cc2cc(-c3ccc(CC(=O)Nc4cc(C(C)(C)C(F)(F)F)no4)cn3)cnc2cc1OC [BOS172738]
grade ≥3 TEAE of either hypertension or liver enzyme elevations (BOS172738-treated patients): 2%
Any TEAE (all pooled 75 mg, n = 70): 70 (100) n (%)
Any TEAE leading to BOS discontinuation (all pooled 75 mg, n = 70): 13 (19) n (%)
Any TEAE leading to BOS dose interruption (all pooled 75 mg, n = 70): 46 (66) n (%)
Any TEAE leading to BOS dose reduction (all pooled 75 mg, n = 70): 14 (20) n (%)
Any TEAE leading to study discontinuation (all pooled 75 mg, n = 70): 9 (13) n (%)
Any TEAE related to BOS leading to BOS discontinuation (all pooled 75 mg, n = 70): 6 (9) n (%)
Any TEAE related to BOS leading to study discontinuation (all pooled 75 mg, n = 70): 2 (3) n (%)
Any TEAE resulting in death (all pooled 75 mg, n = 70): 3 (4) n (%)
Any TEAE, grade ≥3 (all pooled 75 mg, n = 70): 57 (81) n (%)
Serious TEAEs related to BOS (all pooled 75 mg, n = 70): 4 (6) n (%)
Serious TEAEs, any (all pooled 75 mg, n = 70): 35 (50) n (%)
TEAE related to BOS, CTCAE grade ≥3: Anemia (all pooled 75 mg, n = 70): 4 (6) n (%)
TEAE related to BOS, CTCAE grade ≥3: Asthenia (all pooled 75 mg, n = 70): 1 (1) n (%)
TEAE related to BOS, CTCAE grade ≥3: Blood creatinine phosphokinase increased (all pooled 75 mg, n = 70): 14 (20) n (%)
TEAE related to BOS, CTCAE grade ≥3: Diarrhea (all pooled 75 mg, n = 70): 1 (1) n (%)
TEAE related to BOS, CTCAE grade ≥3: Hypophosphatemia (all pooled 75 mg, n = 70): 4 (6) n (%)
TEAE related to BOS, CTCAE grade ≥3: Lymphopenia (all pooled 75 mg, n = 70): 2 (3) n (%)
TEAE related to BOS, CTCAE grade ≥3: Muscular weakness (all pooled 75 mg, n = 70): 1 (1) n (%)
TEAE related to BOS, CTCAE grade ≥3: Myositis (all pooled 75 mg, n = 70): 0 n (%)
TEAE related to BOS, CTCAE grade ≥3: Neutropenia (all pooled 75 mg, n = 70): 2 (3) n (%)
TEAE related to BOS, CTCAE grade ≥3: Neutrophil count decreased (all pooled 75 mg, n = 70): 9 (13) n (%)
TEAE related to BOS, any (all pooled 75 mg, n = 70): 57 (81) n (%)
TEAE related to BOS, grade ≥3 (all pooled 75 mg, n = 70): 34 (49) n (%)
TEAE: anemia [1]: 46 (39%) n (%)
TEAE: aspartate aminotransferase increased [1]: 48 (41%) n (%)
TEAE: blood creatine phosphokinase increased [1]: 72 (62%) n (%)
TEAE: constipation [1]: 30 (26%) n (%)
TEAE: diarrhea [1]: 41 (35%) n (%)
TEAE: dyspnea [1]: 34 (29%) n (%)
TEAE: facial edema [1]: 31 (26%) n (%)
TEAE: fatigue [1]: 33 (28%) n (%)
TEAE: hypophosphatemia [1]: 31 (26%) n (%)
treatment discontinued due to TEAEs (final data cut-off, 117 patients): 20%
myositis leading to dose interruption (in total): 6%
severity of BOS172738-related TEAEs (in vivo): mostly grade 1-2
TEAE resulting in death: dyspnea (overall): 2%
patients discontinued from the study due to BOS172738-related TEAEs (overall): 4%
deaths considered related to BOS172738 (overall n = 117): None
serious TEAE related to BOS172738: muscular weakness (overall n = 117): 3 (3%) n (%)
serious TEAE related to BOS172738: myositis (overall n = 117): 2 (2%) n (%)
serious TEAE: anemia (overall n = 117): 4 (3%) n (%)
serious TEAE: dyspnea (overall n = 117): 8 (7%) n (%)
serious TEAE: pneumonia (overall n = 117): 7 (6%) n (%)
Any TEAE (overall total, n = 117): 117 (100) n (%)
Any TEAE leading to BOS discontinuation (overall total, n = 117): 30 (26%) n (%)
Any TEAE leading to BOS dose interruption (overall total, n = 117): 78 (67%) n (%)
Any TEAE leading to study discontinuation (overall total, n = 117): 18 (15) n (%)
Any TEAE related to BOS leading to BOS discontinuation (overall total, n = 117): 16 (14%) n (%)
Any TEAE related to BOS leading to study discontinuation (overall total, n = 117): 5 (4) n (%)
Any TEAE resulting in death (overall total, n = 117): 11 (9%) n (%)
Any TEAE, grade ≥3 (overall total, n = 117): 98 (84%) n (%)
Serious TEAEs related to BOS (overall total, n = 117): 16 (14%) n (%)
Serious TEAEs, any (overall total, n = 117): 67 (57%) n (%)
TEAE related to BOS, CTCAE grade ≥3: Anemia (overall total, n = 117): 10 (9%) n (%)
TEAE related to BOS, CTCAE grade ≥3: Asthenia (overall total, n = 117): 2 (2) n (%)
TEAE related to BOS, CTCAE grade ≥3: Blood creatinine phosphokinase increased (overall total, n = 117): 29 (25%) n (%)
TEAE related to BOS, CTCAE grade ≥3: Diarrhea (overall total, n = 117): 3 (3) n (%)
TEAE related to BOS, CTCAE grade ≥3: Hypophosphatemia (overall total, n = 117): 6 (5) n (%)
TEAE related to BOS, CTCAE grade ≥3: Lymphopenia (overall total, n = 117): 3 (3) n (%)
TEAE related to BOS, CTCAE grade ≥3: Muscular weakness (overall total, n = 117): 3 (3) n (%)
TEAE related to BOS, CTCAE grade ≥3: Myositis (overall total, n = 117): 2 (2) n (%)
TEAE related to BOS, CTCAE grade ≥3: Neutropenia (overall total, n = 117): 4 (3) n (%)
TEAE related to BOS, CTCAE grade ≥3: Neutrophil count decreased (overall total, n = 117): 12 (10%) n (%)
TEAE related to BOS, any (overall total, n = 117): 99 (85%) n (%)
TEAE related to BOS, grade ≥3 (overall total, n = 117): 63 (54%) n (%)
Any TEAE leading to BOS discontinuation [2]: 30 (26) n (%)
Any TEAE leading to BOS dose interruption [2]: 78 (67) n (%)
Any TEAE leading to BOS dose reduction [2]: 29 (25) n (%)
Any TEAE related to BOS leading to BOS discontinuation [2]: 16 (14) n (%)
Any TEAE resulting in death [2]: 11 (9) n (%)
Any TEAE, grade ≥3 [2]: 98 (84) n (%)
Serious TEAEs, any [2]: 67 (57) n (%)
TEAE related to BOS, CTCAE grade ≥3: Anemia [2]: 10 (9) n (%)
TEAE related to BOS, CTCAE grade ≥3: Blood creatinine phosphokinase increased [2]: 29 (25) n (%)
TEAE related to BOS, CTCAE grade ≥3: Neutrophil count decreased [2]: 12 (10) n (%)
TEAE related to BOS, any [2]: 99 (85) n (%)
TEAE related to BOS, grade ≥3 [2]: 63 (54) n (%)
DLT event (one patient) (part A, 75 mg cohort): blood creatine phosphokinase increased
DLT event (one patient) (part A, 100 mg cohort): muscle weakness and blood creatine phosphokinase increased
DLT event (one patient) (part A, 150 mg cohort): capillary leak syndrome
maximum tolerated dose (MTD) (part A, 10-150 mg orally once daily): not reached
patients with dose-limiting toxicities (part A, 10-150 mg orally once daily, cycle 1): three
Any TEAE [3]: 67 (100) n (%)
Any TEAE leading to BOS discontinuation [3]: 23 (34) n (%)
Any TEAE leading to BOS dose interruption [3]: 45 (67) n (%)
Any TEAE leading to BOS dose reduction [3]: 19 (28) n (%)
Any TEAE leading to study discontinuation [3]: 11 (16) n (%)
Any TEAE related to BOS leading to BOS discontinuation [3]: 14 (21) n (%)
Any TEAE related to BOS leading to study discontinuation [3]: 4 (6) n (%)
Any TEAE resulting in death [3]: 9 (13) n (%)
Any TEAE, grade ≥3 [3]: 57 (85) n (%)
Serious TEAEs related to BOS [3]: 12 (18) n (%)
Serious TEAEs, any [3]: 39 (58) n (%)
TEAE related to BOS, CTCAE grade ≥3: Anemia [3]: 7 (10) n (%)
TEAE related to BOS, CTCAE grade ≥3: Asthenia [3]: 2 (3) n (%)
TEAE related to BOS, CTCAE grade ≥3: Blood creatinine phosphokinase increased [3]: 19 (28) n (%)
TEAE related to BOS, CTCAE grade ≥3: Diarrhea [3]: 3 (4) n (%)
TEAE related to BOS, CTCAE grade ≥3: Hypophosphatemia [3]: 3 (4) n (%)
TEAE related to BOS, CTCAE grade ≥3: Lymphopenia [3]: 1 (1) n (%)
TEAE related to BOS, CTCAE grade ≥3: Muscular weakness [3]: 3 (4) n (%)
TEAE related to BOS, CTCAE grade ≥3: Myositis [3]: 2 (3) n (%)
TEAE related to BOS, CTCAE grade ≥3: Neutropenia [3]: 4 (6) n (%)
TEAE related to BOS, CTCAE grade ≥3: Neutrophil count decreased [3]: 5 (7) n (%)
